# Active and inactive are the calls of the source. No cut-off for these calls is given here.
# Assays:
# Mus musculus [1] = experiment: Anticonvulsant activity; 3 indicates no activity at doses up to and including 300 mg/kg in mice.; type: functional
# Procedure, shortened: (§1)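 Phase I screen in CF1 mice: compound suspended in 0.5% aqueous methylcellulose, given ip at 30, 100 and 300 mg/kg; MES, scMet and rotorod toxicity read at 30 min and 4 h. Class 1 = activity at 100 mg/kg or less; 2 = activity above 100 mg/kg; 3 = none up to 300 mg/kg.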
# Rattus norvegicus [2] = experiment: Anticonvulsant activity was determined; 2 indicates at doses greater than 100 mg/kg in rat; type: functional
# Mus musculus [3] = experiment: Anticonvulsant activity was determined; 2 indicates at doses greater than 100 mg/kg in mice; type: functional; procedure, shortened: as §1
# Mus musculus [4] = experiment: Anticonvulsant activity was determined in mice; 1 indicates 100 mg/kg or less; type: functional; procedure, shortened: as §1
# [5] = biological target: Sodium channel alpha subunits; brain (Types I, II, III) (Rattus norvegicus, UniProt P04775+P04774+P08104); experiment: Inhibition of [3H]BTX-B binding to neurotoxin site 2 of sodium channel of rat cerebral cortex synaptoneurosomes; type: tissue-based
# Procedure, shortened: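 Synaptoneurosomes from rat cerebral cortex were incubated with [3H]BTX-B (2.0 nM final) in HEPES, pH 7.4 at 25 °C, with 130 mM choline chloride, at 37 °C for 45 min. Reactions were stopped by rapid vacuum filtration onto glass fibre filters, and bound radioactivity was compared with control. IC50 was read from log concentration (10–800 µM) versus percent specific binding.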
# Rattus norvegicus [6] = experiment: Anticonvulsant activity was determined; 3 indicates no activity at doses up to and including 300 mg/kg in rat; type: functional
# Mus musculus [7] = species: Mus musculus; experiment: Effective dose for anticonvulsant activity determined in mice using MES test procedure. (Phase II); type: functional
# Rattus norvegicus [8] = species: Rattus norvegicus; experiment: Effective dose for anticonvulsant activity determined in rats using MES test procedure. (Phase VIA); type: functional
# Procedure, shortened: (§2)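 Phase VIA oral dosing in male Sprague–Dawley rats; MES and scMet ED50 and TD50 in mg/kg, each read at the time of peak effect; range in parentheses.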
# Mus musculus [9] = experiment: Effective dose for anticonvulsant activity determined in mice using subcutaneous Met test procedure. (Phase II); Potentiates; type: functional, organism-based
# Rattus norvegicus [10] = experiment: Effective dose for anticonvulsant activity determined in rats using subcutaneous Met test procedure. (Phase VIA); No protection; type: functional, organism-based
# Rattus norvegicus [11] = species: Rattus norvegicus; experiment: Effective dose for anticonvulsant activity determined in rats using MES test procedure. (Phase VIA, parentheses value indicate 95% confidence limits); type: functional; procedure, shortened: as §2
# Rattus norvegicus [12] = experiment: Anticonvulsant activity was determined in rat; 1 indicates 100 mg/kg or less; type: functional
# Rattus norvegicus [13] = species: Rattus norvegicus; experiment: Protective index measured as the […].; type: functional
# [14] = Toxic dose determined in rats using MES test procedure. (Phase VIA, parentheses value indicate 95% confidence limits); type: toxicity, organism-based; conditions: rat, in vivo; procedure, shortened: as §2
# Rattus norvegicus [15] = experiment: Anticonvulsant activity determined in rats at an oral dose of 50 mg/kg of phase VIA trials; active; type: functional
# Mus musculus [16] = experiment: Effective dose for anticonvulsant activity determined in mice using subcutaneous Met test procedure. (Phase II); No protection; type: functional, organism-based
# Rattus norvegicus [17] = experiment: Urine volume collected for biochemical tests after an ip dose of 100 mg/kg at day 2 in male rats.; type: functional; conditions: route intraperitoneal
# Procedure, shortened: (§3)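 Male Fischer 344 rats (200-245 g), four per group, housed singly in metabolism cages; day 0 control values taken, then a single ip dose of 100 mg/kg or vehicle (25% DMSO in corn oil). Pair-fed controls. Urine volume measured at 24 h intervals. At 48 h, under ether, blood drawn from the dorsal aorta; plasma assayed for ALT/GPT and BUN; kidney and liver weighed. Means ± SE.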
# Rattus norvegicus [18] = experiment: Urine volume collected for biochemical tests after an ip dose of 100 mg/kg at day 1 in male rats.; type: functional; conditions: route intraperitoneal; procedure, shortened: as §3
# [19] = Toxic dose determined in mice using MES test procedure. (Phase II); type: toxicity; conditions: mouse, in vivo
# Rattus norvegicus [20] = experiment: ALT/GPT activity in male rats on day 2 after ip administration of 100 mg/kg.; type: functional; conditions: route intraperitoneal; procedure, shortened: as §3
# Rattus norvegicus [21] = experiment: Urine volume collected for biochemical tests after an ip dose of 100 mg/kg at 0 day in male rats.; type: functional; conditions: route intraperitoneal; procedure, shortened: as §3
# [22] = Toxic dose determined in rats using MES test procedure. (Phase VIA); type: toxicity; conditions: rat, in vivo; procedure, shortened: as §2
# Rattus norvegicus [23] = experiment: Change in the blood urea nitrogen concentration on day 0 determined in male rats after ip administration of 100 mg/kg; Expressed as blood urea nitrogen concentration (mg %); type: functional; conditions: route intraperitoneal; procedure, shortened: as §3
# Rattus norvegicus [24] = experiment: Change in kidney weight on day 2 in male rats after ip administration of 100 mg/kg; expressed as kidney weight (g/100 g of body weight); type: functional; conditions: route intraperitoneal; procedure, shortened: as §3
# Rattus norvegicus [25] = experiment: Change in liver weight determined in male rats on day 2 after ip administration of 100 mg/kg; expressed as liver weight (g/100 g of body weight); type: functional; conditions: route intraperitoneal; procedure, shortened: as §3
# Rattus norvegicus [26] = experiment: Change in the blood urea nitrogen concentration on day 2 determined in male rats after ip administration of 100 mg/kg; Expressed as blood urea nitrogen concentration (mg %); type: functional; conditions: route intraperitoneal; procedure, shortened: as §3
# Rattus norvegicus [27] = experiment: Effective dose for anticonvulsant activity determined in rats using subcutaneous Met test procedure. (Phase VIA); type: functional; conditions: sc; procedure, shortened: as §2
# Mus musculus [28] = experiment: Effective dose for anticonvulsant activity determined in mice using subcutaneous Met test procedure. (Phase II); type: functional; conditions: sc
smiles,measurement,setting,value
CCOC(=O)[C@@H]1C(=O)C=C(Nc2ccc(OC)c(Cl)c2)C[C@H]1C,Anticonvulsant activity,Mus musculus [1],3
COC(=O)[C@@H]1C(=O)C=C(NNc2ccccc2)C[C@H]1C,Anticonvulsant activity,Rattus norvegicus [2],2
same,Anticonvulsant activity,Mus musculus [3],2
CCOC(=O)[C@@H]1C(=O)C=C(Nc2ccc(Cl)cc2Cl)C[C@H]1C,Anticonvulsant activity,Mus musculus [4],1
COC(=O)[C@@H]1C(=O)C=C(Nc2ccccc2OC)C[C@H]1C,Anticonvulsant activity,Mus musculus [1],3
CCOC(=O)[C@@H]1C(=O)C=C(Nc2ccc(Cl)c(Cl)c2Cl)C[C@H]1C,Anticonvulsant activity,Mus musculus [3],2
CCOC(=O)[C@@H]1C(=O)C=C(Nc2ccc(Cl)c(Cl)c2)C[C@H]1C,Anticonvulsant activity,Mus musculus [3],2
COC(=O)[C@@H]1C(=O)C=C(Nc2ccc(Cl)cc2Cl)C[C@H]1C,Anticonvulsant activity,Mus musculus [4],1
CCC1(c2ccccc2)C(=O)NC(=O)NC1=O [PHENOBARBITAL],IC50,[5],2.5 µM
COC(=O)[C@@H]1C(=O)C=C(Nc2cc(Cl)cc(Cl)c2)C[C@H]1C,Anticonvulsant activity,Mus musculus [1],3
COC(=O)[C@@H]1C(=O)C=C(Nc2cc(Cl)c(Cl)cc2Cl)C[C@H]1C,Anticonvulsant activity,Mus musculus [4],1
CCOC(=O)[C@@H]1C(=O)C=C(Nc2cc(Cl)ccc2Cl)C[C@H]1C,Anticonvulsant activity,Mus musculus [1],3
COC(=O)[C@@H]1C(=O)C=C(Nc2ccccc2Cl)C[C@H]1C,Anticonvulsant activity,Mus musculus [4],1
COC(=O)[C@@H]1C(=O)C=C(Nc2ccccc2[N+](=O)[O-])C[C@H]1C,Anticonvulsant activity,Mus musculus [3],2
CN1C(=O)CN=C(c2ccccc2)c2cc(Cl)ccc21 [DIAZEPAM],IC50,[5],152 µM
COC(=O)[C@@H]1C(=O)C=C(Nc2ccc(Cl)c(Cl)c2Cl)C[C@H]1C,Anticonvulsant activity,Mus musculus [1],3
COC(=O)[C@@H]1C(=O)C=C(NC2CCCCC2)C[C@H]1C,Anticonvulsant activity,Rattus norvegicus [6],3
same,Anticonvulsant activity,Mus musculus [1],3
NC(=O)N1c2ccccc2C=Cc2ccccc21 [CARBAMAZEPINE],ED50,Mus musculus [7],8.8 mg/kg
same,ED50,Rattus norvegicus [8],8.5 mg/kg
same,ED50,Mus musculus [9],Convulsant
same,ED50,Rattus norvegicus [10],inactive
COC(=O)[C@@H]1C(=O)C=C(Nc2ccc(Cl)c(Cl)c2)C[C@H]1C,Anticonvulsant activity,Mus musculus [4],1
COC(=O)[C@@H]1C(=O)C=C(Nc2cc(Cl)ccc2Cl)C[C@H]1C,Anticonvulsant activity,Mus musculus [4],1
CCOC(=O)[C@@H]1C(=O)C=C(Nc2cc(Cl)c(Cl)c(Cl)c2)C[C@H]1C,Anticonvulsant activity,Mus musculus [3],2
COC(=O)[C@@H]1C(=O)C=C(Nc2cc(C)ccc2OC)C[C@H]1C,Anticonvulsant activity,Mus musculus [3],2
CCOC(=O)[C@@H]1C(=O)C=C(NNc2ccccc2)C[C@H]1C,Anticonvulsant activity,Rattus norvegicus [6],3
same,Anticonvulsant activity,Mus musculus [1],3
CCOC(=O)[C@@H]1C(=O)C=C(Nc2ccc(Cl)cn2)C[C@H]1C,Anticonvulsant activity,Mus musculus [4],1
same,ED50,Rattus norvegicus [11],12.1 mg/kg
same,Anticonvulsant activity,Rattus norvegicus [12],1
same,PI,Rattus norvegicus [13],28.4
same,TD50,[14],> 344 mg/kg
COC(=O)[C@@H]1C(=O)C=C(Nc2cc(OC)ccc2Cl)C[C@H]1C,Anticonvulsant activity,Mus musculus [3],2
COC(=O)[C@@H]1C(=O)C=C(Nc2ccc(Cl)cn2)C[C@H]1C,Anticonvulsant activity,Rattus norvegicus [15],1
same,Anticonvulsant activity,Mus musculus [4],1
COC(=O)[C@@H]1C(=O)C=C(Nc2ccccc2C#N)C[C@H]1C,Anticonvulsant activity,Mus musculus [3],2
COC(=O)[C@@H]1C(=O)C=C(Nc2ccccc2C(F)(F)F)C[C@H]1C,Anticonvulsant activity,Mus musculus [3],2
O=C1NC(=O)C(c2ccccc2)(c2ccccc2)N1,ED50,Mus musculus [16],inactive
same,ED50,Rattus norvegicus [10],inactive
COC(=O)[C@@H]1C(=O)C=C(Nc2ccccc2Br)C[C@H]1C,Anticonvulsant activity,Mus musculus [1],3
CCOC(=O)[C@@H]1C(=O)C=C(Nc2cc(C)ccc2OC)C[C@H]1C,Anticonvulsant activity,Mus musculus [4],1
COC(=O)[C@@H]1C(=O)C=C(Nc2c(Cl)cccc2Cl)C[C@H]1C,Anticonvulsant activity,Mus musculus [1],3
CCOC(=O)[C@@H]1C(=O)C=C(NC2CCCCC2)C[C@H]1C,Anticonvulsant activity,Mus musculus [4],1
same,Anticonvulsant activity,Rattus norvegicus [12],1
COC(=O)[C@@H]1C(=O)C=C(Nc2ccc(Cl)cc2)C[C@H]1C,Urine volume,Rattus norvegicus [17],10.2 mL
same,Urine volume,Rattus norvegicus [18],9.6 mL
same,TD50,[19],255 mg/kg
same,ALT/GPT,Rattus norvegicus [20],25 U/L
same,IC50,[5],489 µM
same,Urine volume,Rattus norvegicus [21],13.8 mL
same,TD50,[22],> 380 mg/kg
same,ED50,Rattus norvegicus [8],5.8 mg/kg
same,Activity,Rattus norvegicus [23],14%
same,Activity,Rattus norvegicus [24],0.35
same,Activity,Rattus norvegicus [25],4.16
same,Activity,Rattus norvegicus [26],14%
same,ED50,Rattus norvegicus [27],> 190 mg/kg
same,ED50,Mus musculus [28],> 254 mg/kg
CCOC(=O)[C@@H]1C(=O)C=C(Nc2cc(Cl)cc(Cl)c2)C[C@H]1C,Anticonvulsant activity,Mus musculus [1],3
COC(=O)[C@@H]1C(=O)C=C(Nc2ccc(OC(F)(F)F)cc2)C[C@H]1C,ED50,Mus musculus [7],22.4 mg/kg
same,TD50,[19],122 mg/kg
same,IC50,[5],170 µM
same,TD50,[22],> 158 mg/kg
same,ED50,Rattus norvegicus [8],9.3 mg/kg
same,ED50,Rattus norvegicus [27],> 79 mg/kg
same,ED50,Mus musculus [28],114 mg/kg
COC(=O)[C@@H]1C(=O)C=C(Nc2ccccc2F)C[C@H]1C,Anticonvulsant activity,Mus musculus [3],2
COC(=O)[C@@H]1C(=O)C=C(Nc2ccccc2I)C[C@H]1C,Anticonvulsant activity,Mus musculus [4],1
CCOC(=O)[C@@H]1C(=O)C=C(Nc2cc(Cl)c(Cl)cc2Cl)C[C@H]1C,Anticonvulsant activity,Mus musculus [1],3
COC(=O)[C@@H]1C(=O)C=C(Nc2ccccc2S(N)(=O)=O)C[C@H]1C,Anticonvulsant activity,Mus musculus [1],3
CCOC(=O)[C@@H]1C(=O)C=C(Nc2ccccc2Cl)C[C@H]1C,Anticonvulsant activity,Mus musculus [1],3
COC(=O)[C@@H]1C(=O)C=C(Nc2ccc(OC)c(Cl)c2)C[C@H]1C,Anticonvulsant activity,Mus musculus [1],3
COC(=O)[C@@H]1C(=O)C=C(Nc2ccccc2C)C[C@H]1C,Anticonvulsant activity,Mus musculus [1],3
CCc1ccccc1NC1=CC(=O)[C@@H](C(=O)OC)[C@H](C)C1,Anticonvulsant activity,Mus musculus [4],1
Nc1nnc(-c2cccc(Cl)c2Cl)c(N)n1 [LAMOTRIGINE],ED50,Mus musculus [7],2.6 mg/kg
same,IC50,[5],114 µM
CCOC(=O)[C@@H]1C(=O)C=C(Nc2c(Cl)cccc2Cl)C[C@H]1C,Anticonvulsant activity,Mus musculus [1],3
COC(=O)[C@@H]1C(=O)C=C(Nc2ccccc2O)C[C@H]1C,Anticonvulsant activity,Mus musculus [1],3
CCOC(=O)[C@@H]1C(=O)C=C(Nc2ccccc2N)C[C@H]1C,Anticonvulsant activity,Mus musculus [1],3

# Source: ChEMBL document CHEMBL1128458, “Synthesis and anticonvulsant activity of enaminones. 3. Investigations on 4'-, 3'-, and 2'-substituted and polysubstituted anilino compounds, sodium channel binding studies, and toxicity evaluations” (J Med Chem, 1995)
